Measurements: paper PMC5796531 (Chemistry (Weinheim an der Bergstrasse, Germany), 2014)
Like-named read-outs stand apart in the source and are kept apart here.

Columns and labels:
Format in all cases: cell-based, human
[1] = tested on: T98G brain cancer cells; experiment: MTT cell growth inhibition assay, T98G; details: read-out: IC50 values, T98G
Method in brief: (§1)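 MTT assay: cells seeded at 1 × 10^5/well and allowed to adhere 24 h (37°C, 5% CO2). Compound was diluted from DMSO:water (1:3) stock into incomplete medium; finals 300–0.07 μM for 24 h. After a PBS rinse, cells got MTT (5 mg/ml) for 3 h; formazan dissolved in DMSO; A540 read. % viability = OD sample/OD control ×100. IC50 from dose-response curve fitting. Three independent duplicate sets; untreated and cisplatin controls.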

[2] = tested on: SNU80 thyroid cancer cells; experiment: MTT cell growth inhibition assay, SNU80; details: read-out: IC50 values, SNU80
Method in brief: as §1

[3] = tested on: HEK293 non-cancerous cells; experiment: MTT cell growth inhibition assay, HEK293; details: read-out: IC50 values, HEK293
Method in brief: as §1

[4] = tested on: KB head and neck cancer cells; experiment: MTT cell growth inhibition assay, KB; details: read-out: IC50 values, KB
Method in brief: as §1

[5] = tested on: T98G cells; experiment: Cellular uptake by fluorescence detection; details: 1–4 μM
Method in brief: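 T98G cells in 96-well plates were allowed to adhere for 12 h, then exposed to 1–4 μM at 37°C in complete medium. After a PBS wash and medium replacement, cell-associated fluorescence was read on a plate reader (ex 330, em 485 nm). Free ligand served as the positive control. Microscopy: cells on glass slides, 2 μM overnight, ex 340–380 / barrier 435–485 filters.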

| SMILES | IC50 ([1]; Homo sapiens, T98G, 24 h) | IC50 ([2]; Homo sapiens, 24 h) | IC50 ([3]; Homo sapiens, HEK293, 24 h) | IC50 ([4]; Homo sapiens, 24 h) | cellular uptake: fluorescence detected in cells [5] | IC50 ([1]; T98G brain cancer cells, MTT, 24 h treatment) | IC50 ([2]; SNU80 thyroid cancer cells, MTT, 24 h treatment) | IC50 ([3]; HEK293 non-cancerous cells, MTT, 24 h treatment) | IC50 ([4]; KB head and neck cancer cells, MTT, 24 h treatment) |
| --- | --- | --- | --- | --- | --- | --- | --- | --- | --- |
| O=C(Nc1ccc(C#Cc2ccncc2)cc1)c1cccc(C(=O)Nc2ccc(C#Cc3ccncc3)cc2)n1 [Complex 1, N,N′-bis(4-(pyridin-4-ylethynyl)phenyl)pyridine-2,6-dicarboxamide] | 144 µM | 107 µM | 157 µM | 125 µM | very weak fluorescence | – | – | – | – |
| N.N.[Cl][Pt][Cl] [cisplatin, reference compound] | – | – | – | – | – | 69.6 µM | 49.3 µM | 17.3 µM | 72.6 µM |
